The values that follow come from ChEMBL document CHEMBL1122281, “Synthesis and antifilarial activity of N-[4-[[4-alkoxy-3-[(dialkylamino)methyl]phenyl]amino]- 2-pyrimidinyl]-N'-phenylguanidines” (J Med Chem, 1983).

Data set [1] relates to Litomosoides carinii. Nature of the data set: Antifilarial activity against Litomosoides carinii infections in the Jird at dose 100 mg/kg administered subcutaneously. Type of data set: functional. Conditions: route subcutaneous. Summed up:
(§1)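 L. carinii-infected jirds were dosed. Survivors were killed 55–70 days after the first dose, and the pleural and peritoneal cavities were searched for adult worms. Live worms at autopsy were scored as a percentage relative to sham-dosed controls. Adult worm reduction above 60% was the activity criterion.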

Data set [2] deals with Litomosoides carinii. Put plainly: Antifilarial activity against Litomosoides carinii infections in the Jird at dose 25 mg/kg administered orally. The following applies: route oral. Type of data set: functional. Summed up:
as §1

Data set [3] concerns Litomosoides carinii. Put plainly: Antifilarial activity against Litomosoides carinii infections in the Jird at dose 100 mg/kg administered orally. Type of data set: functional. Conditions: route oral. Summed up: as §1
In data set [4] the test system is Litomosoides carinii. Put plainly: Antifilarial activity against Litomosoides carinii infections in the Jird at dose 3 mg/kg administered orally. Type of data set: functional. The following applies: route oral. Summed up: as §1
Data set [5] concerns Litomosoides carinii. Put plainly: Antifilarial activity against Litomosoides carinii infections in the Jird at dose 25 mg/kg administered subcutaneously. Type of data set: functional. The following applies: route subcutaneous. Summed up:
as §1

The subject of data set [6] is Litomosoides carinii. Put plainly: Antifilarial activity against Litomosoides carinii infections in the Jird at dose 50 mg/kg administered orally. Type of data set: functional. The following applies: route oral. Summed up: as §1
The subject of data set [7] is Litomosoides carinii. Put plainly: Antifilarial activity against Litomosoides carinii infections in the Jird at dose 12 mg/kg administered orally. Type of data set: functional. The following applies: route oral. Summed up:
as §1

The nature of data set [8]: Antifilarial activity against Litomosoides carinii infections in the Jird at dose 100 mg/kg administered subcutaneously; two or more animals died prematurely considered to be drug toxicity. Type of data set: organism-based, Meriones unguiculatus. Also on record: dose 100 mg/kg, route subcutaneous. The following applies: gerbil, in vivo, sc. Summed up: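 Jirds infected with Litomosoides carinii. Surviving animals killed 55–70 days after first drug dose; pleural and peritoneal cavities searched for adult worms. Live worm count at autopsy scored as percentage relative to sham-dosed controls. Activity criterion: adult worm reduction exceeding 60%.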

Take `CCN(CC)Cc1cc(Nc2cc(C(F)(F)F)nc(/N=C(\N)Nc3ccc(C(F)(F)F)cc3)n2)ccc1OCc1ccccc1`: the “Reduction of live worms” value in the data set on Litomosoides carinii [1] was determined as 100%; with Litomosoides carinii [2], 100%; in the data set with Litomosoides carinii [3] it was 100%; in the data set on Litomosoides carinii [4] it was 0%.

As for `CCN(CC)Cc1cc(Nc2ccnc3cc(Cl)ccc23)ccc1O.Cl`, the “Reduction of live worms” value in the data set with Litomosoides carinii [1] is given as 100%; in the data set with Litomosoides carinii [2], 71%; in the data set with Litomosoides carinii [5], 61%; in the data set with Litomosoides carinii [3] it was 72%.

Turning to `CCN(CC)Cc1cc(Nc2cc(C(F)(F)F)nc(/N=C(\N)Nc3ccc(OC)cc3)n2)ccc1OC`, the “Reduction of live worms” value with Litomosoides carinii [1] was 100%; in the data set on Litomosoides carinii [2], 100%; in the data set with Litomosoides carinii [4], 0%.

In the case of `CCN(CC)Cc1cc(Nc2cc(C(F)(F)F)nc(/N=C(\N)Nc3ccc(Cl)c(Cl)c3)n2)ccc1OC`, the “Reduction of live worms” value in the data set on Litomosoides carinii [1], in the data set with Litomosoides carinii [2], with Litomosoides carinii [5] and in the data set on Litomosoides carinii [4] was 100% throughout.

As to `CC(C)CNCc1cc(Nc2cc(C(F)(F)F)nc(/N=C(\N)Nc3ccc(Cl)c(Cl)c3)n2)ccc1O`, the “Reduction of live worms” value is 100% with Litomosoides carinii [2], 100% with Litomosoides carinii [3] and 35% in the data set with Litomosoides carinii [4].

Turning to `CCN(CC)Cc1cc(Nc2cc(C(F)(F)F)nc(/N=C(\N)Nc3ccc(OC)cc3)n2)ccc1O`, the “Reduction of live worms” value in the data set on Litomosoides carinii [1] is recorded as 95%; in the data set on Litomosoides carinii [2], 100%; with Litomosoides carinii [3], 95%; in the data set with Litomosoides carinii [4], 2%.

Consider `COc1ccc(Nc2cc(C(F)(F)F)nc(/N=C(\N)Nc3ccccc3)n2)cc1CN1CCN(C)CC1`, for which the entries for the “Reduction of live worms” value with Litomosoides carinii [2], in the data set on Litomosoides carinii [3] and in the data set with Litomosoides carinii [4] were 95%, 100% and 5%, respectively.

On to `N/C(=N\c1ccc(Cl)cc1)Nc1nc(Nc2ccc(O)c(CN3CCCC3)c2)cc(C(F)(F)F)n1`, for which the “Reduction of live worms” value in the data set with Litomosoides carinii [6] is recorded as 100%; with Litomosoides carinii [7], 87%.

For `CCN(CC)Cc1cc(Nc2cc(-c3ccccc3)nc(/N=C(\N)Nc3ccc(Cl)c(Cl)c3)n2)ccc1O`, the “Reduction of live worms” value was 53% with Litomosoides carinii [1] and 47% with Litomosoides carinii [3].

Consider `CCNCc1cc(Nc2cc(C(F)(F)F)nc(/N=C(\N)Nc3ccc(C(=O)c4ccccc4)cc3)n2)ccc1OC`, for which the “Reduction of live worms” value in the data set on Litomosoides carinii [1] was 0%.

Consider `CCN(CC)Cc1cc(Nc2cc(C(F)(F)F)nc(/N=C(\N)Nc3ccc(Cl)c(Cl)c3)n2)ccc1OCc1ccccc1`, for which the “Reduction of live worms” value in the data set with Litomosoides carinii [2] was 100%; in the data set with Litomosoides carinii [3], 100%; with Litomosoides carinii [4] it was 52%.

On to `CCN(CC)Cc1cc(Nc2cc(C(F)(F)F)nc(/N=C(\N)Nc3ccc(C(=O)c4ccccc4)cc3)n2)ccc1OC`, for which the “Reduction of live worms” value in the data set on Litomosoides carinii [1] is given as 19%; in the data set with Litomosoides carinii [3] it was 16%.

As to `CN1CCN(Cc2cc(Nc3cc(C(F)(F)F)nc(/N=C(\N)Nc4ccc(Cl)cc4)n3)ccc2O)CC1`, the figures for the “Reduction of live worms” value in the data set with Litomosoides carinii [6] and in the data set on Litomosoides carinii [7] were 98% and 38%, respectively.

As to `CCNCc1cc(Nc2nc(/N=C(\N)Nc3ccc(Cl)c(Cl)c3)nc3c2CCCC3)ccc1OC`, the Animals dead in data set [8] is given as above 2. Besides, the “Reduction of live worms” value in the data set on Litomosoides carinii [5] was 69%.

Regarding `CCNCc1cc(Nc2cc(C(F)(F)F)nc(/N=C(\N)Nc3ccc(C(F)(F)F)cc3)n2)ccc1OC`, the “Reduction of live worms” value in the data set with Litomosoides carinii [1] stood at 100%; in the data set on Litomosoides carinii [2], 100%; with Litomosoides carinii [3] it was 100%; in the data set with Litomosoides carinii [4], 30%.

Regarding `CCN(CC)Cc1cc(Nc2cc(C(F)(F)F)nc(/N=C(\N)Nc3ccc(Oc4ccccc4)cc3)n2)ccc1OC`, the entries for the “Reduction of live worms” value in the data set on Litomosoides carinii [1] and in the data set with Litomosoides carinii [2] were 0% and 27%, respectively. This compound also came in with an Animals dead in data set [8] above 2.

Take `CCOC(=O)N1CCN(Cc2cc(Nc3cc(C(F)(F)F)nc(/N=C(\N)Nc4ccc(Cl)c(Cl)c4)n3)ccc2O)CC1`: the “Reduction of live worms” value in the data set on Litomosoides carinii [1] is on record as 31%.

Turning to `N/C(=N\c1ccc(Cl)c(Cl)c1)Nc1nc(Nc2ccc(O)c(CN3CCCC3)c2)cc(C(F)(F)F)n1`, the results for the “Reduction of live worms” value in the data set on Litomosoides carinii [2], in the data set on Litomosoides carinii [3] and in the data set with Litomosoides carinii [4] were 100%, 100% and 59%, respectively.

With `CCNCc1cc(Nc2cc(C(F)(F)F)nc(/N=C(\N)Nc3ccccc3)n2)ccc1OC`, the “Reduction of live worms” value with Litomosoides carinii [1] was 96%; with Litomosoides carinii [2] it was 33%.

As for `COc1ccc(Nc2cc(C(F)(F)F)nc(/N=C(\N)Nc3ccc(Cl)c(Cl)c3)n2)cc1CN(C)C`, the “Reduction of live worms” value in the data set with Litomosoides carinii [1], in the data set on Litomosoides carinii [2], in the data set with Litomosoides carinii [3] and in the data set with Litomosoides carinii [4] was 100% each time. Besides, in data set [8], the Animals dead is listed as above 2.

Turning to `CCN(CC)Cc1cc(Nc2cc(C(F)(F)F)nc(/N=C(\N)Nc3ccc(Cl)cc3)n2)cc(-c2ccccc2)c1O`, the “Reduction of live worms” value with Litomosoides carinii [1] is reported as 35%; in the data set on Litomosoides carinii [3], 88%.

As to `CCN(CC)Cc1cc(Nc2cc(C(F)(F)F)nc(/N=C(\N)Nc3ccccc3)n2)ccc1OC`, the “Reduction of live worms” value stood at 100% in the data set on Litomosoides carinii [6] and 38% in the data set with Litomosoides carinii [7].

With `CCOc1ccc(Nc2cc(C(F)(F)F)nc(/N=C(\N)Nc3ccc(Cl)c(Cl)c3)n2)cc1CN(CC)CC`, the entries for the “Reduction of live worms” value in the data set on Litomosoides carinii [2], with Litomosoides carinii [3] and in the data set on Litomosoides carinii [4] were 100%, 100% and 21%, respectively.

For `CN1CCN(Cc2cc(Nc3cc(C(F)(F)F)nc(/N=C(\N)Nc4ccc(C(=O)c5ccccc5)cc4)n3)ccc2O)CC1`, the “Reduction of live worms” value in the data set on Litomosoides carinii [1] came out at 8%.

Take `CCN(CC)Cc1cc(Nc2nc(/N=C(\N)Nc3ccc(Cl)c(Cl)c3)nc3c2CCCC3)ccc1O`: in the data set on Litomosoides carinii [1], the “Reduction of live worms” value amounted to 0%.

In the case of `CCN(CC)Cc1cc(Nc2cc(C(F)(F)F)nc(/N=C(\N)Nc3ccc(C(F)(F)F)cc3)n2)ccc1OC`, the “Reduction of live worms” value was 100% with Litomosoides carinii [1], 100% in the data set on Litomosoides carinii [2], 100% in the data set on Litomosoides carinii [3] and 73% in the data set with Litomosoides carinii [4].

On to `CCN(CC)Cc1cc(Nc2cc(C(F)(F)F)nc(/N=C(\N)Nc3ccc(Cl)c(Cl)c3)n2)ccc1OC(C)C`, for which the “Reduction of live worms” value in the data set on Litomosoides carinii [1] is reported as 100%; in the data set on Litomosoides carinii [2] it was 100%; with Litomosoides carinii [3], 100%; in the data set with Litomosoides carinii [4], 11%.

With `CCN(CC)Cc1cc(Nc2cc(C(F)(F)F)nc(/N=C(\N)Nc3ccc(C(=O)c4ccccc4)cc3)n2)ccc1OCc1ccccc1`, the “Reduction of live worms” value amounted to 0% in the data set on Litomosoides carinii [1] and 27% in the data set on Litomosoides carinii [3].

Take `N/C(=N\c1ccc(Cl)c(Cl)c1)Nc1nc(Nc2ccc(O)c(CNCC3CCCCC3)c2)cc(C(F)(F)F)n1`: the “Reduction of live worms” value in the data set with Litomosoides carinii [1] came to 4%.

Consider `CN(C)Cc1cc(Nc2cc(C(F)(F)F)nc(/N=C(\N)Nc3ccc(C(=O)c4ccccc4)cc3)n2)ccc1O`, for which the “Reduction of live worms” value in the data set on Litomosoides carinii [1] is on record as 100%; with Litomosoides carinii [2], 32%; with Litomosoides carinii [4] it was -22%.

As for `CCN(CC)Cc1cc(Nc2cc(C(F)(F)F)nc(/N=C(\N)Nc3ccc(C(=O)c4ccccc4)cc3)n2)ccc1O`, the “Reduction of live worms” value with Litomosoides carinii [1] and in the data set with Litomosoides carinii [3] was 6% in each case.

Turning to `CN1CCN(Cc2cc(Nc3cc(C(F)(F)F)nc(/N=C(\N)Nc4ccccc4)n3)ccc2O)CC1`, the “Reduction of live worms” value is on record as 78% in the data set on Litomosoides carinii [6], 0% with Litomosoides carinii [7] and 91% in the data set on Litomosoides carinii [3].

`CCN(CC)Cc1cc(Nc2cc(C(F)(F)F)nc(/N=C(\N)Nc3ccc(Oc4ccccc4)cc3)n2)ccc1OCc1ccccc1`: the “Reduction of live worms” value worked out at 0% with Litomosoides carinii [1] and 22% with Litomosoides carinii [3].

As to `CN1CCN(Cc2cc(Nc3cc(C(F)(F)F)nc(/N=C(\N)Nc4ccc(Oc5ccccc5)cc4)n3)ccc2O)CC1`, the “Reduction of live worms” value in the data set on Litomosoides carinii [1] is 8%.

With `CCNCc1cc(Nc2cc(C(F)(F)F)nc(/N=C(\N)Nc3ccc(Oc4ccccc4)cc3)n2)ccc1OC`, the “Reduction of live worms” value in the data set on Litomosoides carinii [1] was 0%.

With `CCN(CC)Cc1cc(Nc2cc(C(F)(F)F)nc(/N=C(\N)Nc3ccccc3)n2)ccc1O`, the “Reduction of live worms” value was 100% with Litomosoides carinii [6] and 47% in the data set on Litomosoides carinii [7].

For `CCN(CC)Cc1cccc(Nc2cc(C(F)(F)F)nc(/N=C(\N)Nc3ccc(Cl)c(Cl)c3)n2)c1`, the “Reduction of live worms” value in the data set with Litomosoides carinii [2] turned out to be 100%; in the data set on Litomosoides carinii [3] it was 100%; in the data set on Litomosoides carinii [4], 83%.

Turning to `CN(C)Cc1cc(Nc2cc(C(F)(F)F)nc(/N=C(\N)Nc3ccc(C(F)(F)F)cc3)n2)ccc1O`, the “Reduction of live worms” value in the data set on Litomosoides carinii [2] is reported as 100%; in the data set with Litomosoides carinii [4], 54%. In data set [8], the Animals dead is listed as above 2.

With `CCOc1ccc(Nc2cc(-c3ccccc3)nc(/N=C(\N)Nc3ccc(Cl)c(Cl)c3)n2)cc1CN(CC)CC`, the figures for the “Reduction of live worms” value in the data set with Litomosoides carinii [2] and in the data set with Litomosoides carinii [4] were 78% and 15%, respectively. In data set [8], this compound showed an Animals dead above 2.

With `CCN(CC)Cc1cc(Nc2cc(C(F)(F)F)nc(/N=C(\N)Nc3ccc(Oc4ccccc4)cc3)n2)ccc1O`, the “Reduction of live worms” value with Litomosoides carinii [1] is on record as 3%; with Litomosoides carinii [3] it was 9%.

`CN(C)Cc1cc(Nc2cc(C(F)(F)F)nc(/N=C(\N)Nc3ccc(Oc4ccccc4)cc3)n2)ccc1O`: the “Reduction of live worms” value in the data set with Litomosoides carinii [1] was determined as 12%.

For `CCNCc1cc(Nc2cc(-c3ccccc3)nc(/N=C(\N)Nc3ccc(Cl)c(Cl)c3)n2)ccc1OC`, the “Reduction of live worms” value with Litomosoides carinii [1] was 0%.
